High-throughput results (PubChem BioAssay)
LEDGF integ inh = blocks HIV-1 LEDGF/p75-dependent DNA integration | TR-FRET IN-LEDGF/p75 DNA integration, Eu/Cy5 | 370,000 tested, 0.64% active | inhibition, % at 3.7 µM | AID 743269;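 active = inhibition above the screen-wide mean plus 3 SD, cut at about 13% in these data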;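 also: signal is the Cy5 over europium emission ratio at 671 and 618 nm; 0% = plate median of compound wells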
TDP2 inh = TDP2 (human) inhibition, absorbance primary screen; recombinant TDP2, T5PNP hydrolysis, p-nitrophenol absorbance 415 nm; inhibition, % at 12.8 µM; 370,000 tested, 0.34% active; AID 720702;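 active = inhibition above the mean of all tested compounds plus 3 SD, set per campaign, cut at about 25% in these data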;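 also: 0% = DMSO with enzyme and 100% = buffer with substrate but no TDP2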
Target sequence (O95551 whole entry, looked up): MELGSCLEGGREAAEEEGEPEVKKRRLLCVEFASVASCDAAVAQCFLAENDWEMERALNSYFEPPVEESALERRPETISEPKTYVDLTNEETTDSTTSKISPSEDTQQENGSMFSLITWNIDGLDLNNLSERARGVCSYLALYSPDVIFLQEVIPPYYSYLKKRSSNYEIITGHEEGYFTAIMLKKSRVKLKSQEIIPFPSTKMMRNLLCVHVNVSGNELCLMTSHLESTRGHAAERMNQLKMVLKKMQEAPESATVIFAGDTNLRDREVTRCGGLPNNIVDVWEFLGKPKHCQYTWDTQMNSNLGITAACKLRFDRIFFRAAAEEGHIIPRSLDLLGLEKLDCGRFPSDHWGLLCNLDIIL
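Test system: Human TDP2 enzyme | Reagent: 5 mM T5PNP | Compound dosing: 12.8 µM single point, 1% DMSO | Incubation: Enzyme reaction with compound for 2 h at 37 °C | Technique: p-Nitrophenol epi absorbance | Read-out: % inhibition relative to enzyme-containing and enzyme-free wells | Benchmarks: High control without enzyme, low control DMSO plus TDP2 | Replicates: Singlicate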
UHRF1 binding = UHRF1 methyl-DNA binding inhibition | 370,000 tested, 0.75% active | AID 687016 | UHRF1 binding to methylated oligo, TR-FRET | Q96T88 | inhibition, % at 4.4 µM; in the data active = inhibition above about 21%;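 also: UHRF1 SRA domain binding a hemimethylated CpG hairpin DNA probe; 0% = median of test compound wells and 100% = reference inhibitor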
MBD2 inh = blocks human MBD2 binding to methylated DNA; Q9UBB5; TR-FRET, MBD2 binding to methylated oligonucleotide; 370,000 tested, 0.31% active; AID 686964; inhibition, % at 4.4 µM; in the data active = inhibition above about 13%
* hit, by the source's call. Shown are actives, neighbours in structure and some others; about 1.6% of the full set was active somewhere.

SMILES	LEDGF integ inh	TDP2 inh	UHRF1 binding	MBD2 inh
COc1cc(NC(=O)COc2ccccc2[N+](=O)[O-])ccc1NC(=O)c1ccco1	-2.2	16.5	-0.8	6.2
Fc1cccc(Cn2ccc3ccc(-c4ccc5ccn(Cc6ccccc6)c5c4)cc32)c1	-0.9	2.3	-1.4	-2.9
O=C(CNC(=O)c1ccc(-c2ccccc2)cc1)OCc1ccc(Br)cc1	3.1	-3.2	25.6*	6.3
CC1CC(C)CN(C(=O)COC(=O)c2ccc(S(=O)(=O)N(C)c3ccccc3)cc2)C1 (stereo not given)	7.0	-12.9	20.9*	2.0
CCCSC1=NN2CCCC(=O)N=C2S1	-2.2	-9.7	0.5	0.4
CCOC(=O)/C(C#N)=C/c1ccc(OC(=O)c2ccccn2)cc1	-1.1	2.5	-6.3	-5.2
O=C(Nc1ccc2nc(-c3ccco3)c(-c3ccco3)nc2c1)N1CCN(c2ccccn2)CC1	23.8*	11.6	4.1	3.5
C/C(=N\NC(=O)c1cc(O)ccc1O)c1cccc(NC(=O)c2cccc(Cl)c2)c1	54.7*	-1.1	20.2	-6.2
Cc1cccc(NC(=O)C[n+]2ccc(N(C)C)cc2)c1	-0.6	-3.4	3.4	3.2
COc1cc(C(=O)c2ccccc2)c(OC)cc1C(=O)Nc1ccc(O)cc1	10.7	-9.6	27.3*	10.3
CCC1(c2ccc(F)cc2)NC(=O)N(CC(=O)c2cc(C)n(C3CC3)c2C)C1=O (stereo not given)	-5.9	-10.8	3.7	2.4
O=C(N/N=C/c1ccc(O)c(O)c1)N/N=C/c1ccc(O)c(O)c1	91.2*	-6.7	7.3	8.7
CC(C)C[C@@H](CNCC(=O)[C@H](C)NC(=O)c1[nH]cnc1C(=O)N[C@@H](C)CN)NC(=O)c1nc[nH]c1C(=O)N[C@@H](Cc1ccccc1)C(=O)O	-4.7	3.5	13.5	-3.5
CCN(CCn1cccn1)C(=O)c1cc(COc2ccccc2SC)on1	-1.6	-2.7	35.0*	2.2
O=C(Cn1cnc2sc3c(c2c1=O)CCCC3)NCC(=O)Nc1c(F)cccc1F	1.2	-8.8	22.2*	8.9
O=C(Nc1ncccc1O)c1ccc(S(=O)(=O)NCc2ccco2)cc1	-2.1	-9.9	-0.6	-6.0
CCC1(CC)C(=O)NC(=O)NC1=NCCc1c[nH]c2ccccc12	-0.4	2.5	0.1	-0.8
C[C@H](CO)N1C[C@H](C)[C@H](CN(C)C(=O)OCc2ccccc2)OCc2cnnn2CCCC1=O	-3.1	8.3	23.8*	3.6
Cc1sc(NC(=O)C2=COCCO2)nc1-c1ccc(Br)cc1	1.3	-3.6	29.9*	-5.9
Cc1cc(C)c(C)c(S(=O)(=O)N2CCN(C(=O)c3ccccc3OCc3c(C)noc3C)CC2)c1C	4.9	-8.1	28.3*	-6.8
c1ccc(CNC2CCC23CCC(c2ccccc2)CC3)cc1 (stereo not given)	3.1	-6.6	80.7*	3.0
C[C@@H]1CN([C@H](C)CO)C(=O)CCCn2nncc2CO[C@@H]1CN(C)C(=O)Nc1cccc2ccccc12	-2.9	-2.3	-2.3	-3.6
COc1ccc(CCC(=O)Nc2ccc(N3CCOCC3)cc2)cc1	4.2	12.7	31.1*	12.8
CCCCc1c(Cc2cccc(F)c2)ncn1CCc1ccccc1OC	10.3	-3.4	21.2*	4.9
C[C@@H]1CN([C@H](C)CO)C(=O)c2cc(Br)cnc2O[C@@H]1CN(C)C(=O)CC1CC1	6.0	-17.6	1.2	-1.5
SMILES	LEDGF integ inh	TDP2 inh	UHRF1 binding	MBD2 inh
O=C(COc1ccc(F)cc1)Nc1nnc(S(=O)(=O)N2CCCC2)s1	-5.0	-5.2	36.6*	0.5
COCc1cc(C)nc(OCC(=O)N/N=C/c2ccc(OC)c(O)c2)c1C#N	-1.6	3.9	36.3*	-1.8
CCc1ccc(Nc2ncc3c(n2)CC(C)(C)CC3=O)cc1	2.9	11.0	41.9*	-5.3
CC(=O)c1ccc(S(=O)(=O)Nc2cccc(-n3cnnn3)c2)cc1	2.5	-5.9	39.7*	4.0
CC(Cc1ccccc1)N(C)C(=O)CN1C(=O)c2ccccc2C1=O (stereo not given)	-2.7	-4.4	14.9	3.2
CC1=NN(c2ccc(C)cc2)C(=O)/C1=C\C=C\c1ccccc1	7.7	2.8	1.7	-0.3
CCN1CCN(c2cc(C)c3cc(NC(=S)N4CCN(c5ccccc5)CC4)ccc3n2)CC1	4.8	-12.7	-3.6	-7.5
O=C(c1ccccc1)N1CCC(=O)N1c1ccccc1	-1.7	-3.4	37.2*	1.4
CC1=C(C)CC(C(=O)Nc2nc(-c3ccc(F)cc3)c(C)s2)C(C(=O)O)C1 (stereo not given)	0.5	8.0	7.8	1.8
O=C(Nn1cnnc1)c1ccc(Cl)c([N+](=O)[O-])c1	-3.1	6.3	24.7*	-0.3
COc1cc(C(=O)Oc2c(OC)cc(C(=S)N3CCOCC3)cc2OC)cc(OC)c1OC	-3.4	-5.5	23.7*	1.9
O=C(CCS(=O)(=O)c1ccc(Br)cc1)NCCc1ccccc1	-1.9	10.3	5.0	2.6
Cn1c(NC(=O)c2ccc(F)cc2)nc2ccccc21	9.6	14.5	-1.6	0.0
O=C1CC[C@@H]2CC(N3CCN(c4ccccc4)CC3)C[C@@H]3CCN1[C@H]23 (stereo not given in full)	-2.4	0.9	-0.2	-2.6
Cc1cc(NC(=O)c2ccccc2F)nc2c1c(=O)oc1ccccc12	0.9	0.5	22.4*	1.4
NC(=O)c1ncn([C@@H]2O[C@H](CNCc3ccccc3OCc3ccc(Cl)cc3Cl)[C@@H](O)[C@H]2O)n1	0.3	8.7	-4.4	-6.0
CCOC(=O)COc1ccc(C(=O)c2ccccc2)c(O)c1	-2.2	0.3	-1.1	5.8
CN(Cc1ccccc1)C(=O)Cc1ccccc1	-5.0	1.7	3.9	4.2
COc1ccc(Cn2c(N)c(S(=O)(=O)c3cccs3)c3nc4ccccc4nc32)cc1	3.5	0.6	0.9	4.4
Cc1ccc(NC(=O)c2ccc(S(=O)(=O)NCC3CCCO3)cc2)cc1 (stereo not given)	3.9	-20.7	6.5	4.5
CCN(CC(=O)NCc1cccs1)S(=O)(=O)c1cccc(C(C)=O)c1	-1.3	-4.5	24.4*	5.1
CN(Cc1ccccc1)c1nc(-c2cccc([N+](=O)[O-])c2)nc2ccccc12	-2.1	-15.9	23.1*	3.5
CN(C)c1cccc(F)c1C(=O)NC(=O)Nc1ccc(Cl)cc1	0.4	-6.2	0.4	2.1
O=C(COC(=O)c1ccc([N+](=O)[O-])s1)Nc1ccc(Cl)cn1	2.8	3.5	4.7	-5.8
O=C(CCNC(=O)c1ccccc1Cl)Nc1nc2ccc(F)cc2s1	-3.3	5.2	6.5	3.1
COc1ccccc1CN1CCC(CNS(=O)(=O)c2cc(-c3onc(C)c3C)ccc2OC)CC1	3.6	6.0	-1.2	2.1
COc1ccc(N2CCN(c3ccc4nnc(CCC(=O)Nc5ccc(C)cc5)n4n3)CC2)cc1	0.2	2.2	21.1*	4.4
CC1=NN(c2cccc(F)c2)C(=O)/C1=C/c1ccc(N(C)C)cc1	8.3	10.6	-4.4	-3.5
Cc1ccc(-c2nc(C#N)c(N3CCC(C)CC3)o2)cc1	-0.4	1.1	-0.7	0.1
